Laboratory results reported in ChEMBL document CHEMBL1125775 (J Med Chem, 1991).

Assays:
[1] = target: T1, Adrenergic receptor alpha-1 (Rattus norvegicus, UniProt P15823+P23944+P43140); test: Binding affinity against alpha-1 adrenergic receptor; format: protein assay
T1 sequence (P15823 whole entry): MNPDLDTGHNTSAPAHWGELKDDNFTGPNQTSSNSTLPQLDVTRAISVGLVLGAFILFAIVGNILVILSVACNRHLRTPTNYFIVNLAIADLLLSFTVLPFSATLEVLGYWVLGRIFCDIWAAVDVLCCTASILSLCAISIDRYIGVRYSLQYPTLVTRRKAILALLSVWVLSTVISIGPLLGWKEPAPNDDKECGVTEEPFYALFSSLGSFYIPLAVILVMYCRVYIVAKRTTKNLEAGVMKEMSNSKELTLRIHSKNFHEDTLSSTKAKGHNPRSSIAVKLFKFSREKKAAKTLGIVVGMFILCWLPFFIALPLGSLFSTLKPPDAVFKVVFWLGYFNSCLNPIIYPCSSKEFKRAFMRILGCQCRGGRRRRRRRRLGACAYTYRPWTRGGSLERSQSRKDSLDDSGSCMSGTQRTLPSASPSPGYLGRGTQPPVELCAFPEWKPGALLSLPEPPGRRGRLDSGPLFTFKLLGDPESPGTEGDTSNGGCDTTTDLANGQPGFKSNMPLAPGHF
T1 sequence (P23944 whole entry): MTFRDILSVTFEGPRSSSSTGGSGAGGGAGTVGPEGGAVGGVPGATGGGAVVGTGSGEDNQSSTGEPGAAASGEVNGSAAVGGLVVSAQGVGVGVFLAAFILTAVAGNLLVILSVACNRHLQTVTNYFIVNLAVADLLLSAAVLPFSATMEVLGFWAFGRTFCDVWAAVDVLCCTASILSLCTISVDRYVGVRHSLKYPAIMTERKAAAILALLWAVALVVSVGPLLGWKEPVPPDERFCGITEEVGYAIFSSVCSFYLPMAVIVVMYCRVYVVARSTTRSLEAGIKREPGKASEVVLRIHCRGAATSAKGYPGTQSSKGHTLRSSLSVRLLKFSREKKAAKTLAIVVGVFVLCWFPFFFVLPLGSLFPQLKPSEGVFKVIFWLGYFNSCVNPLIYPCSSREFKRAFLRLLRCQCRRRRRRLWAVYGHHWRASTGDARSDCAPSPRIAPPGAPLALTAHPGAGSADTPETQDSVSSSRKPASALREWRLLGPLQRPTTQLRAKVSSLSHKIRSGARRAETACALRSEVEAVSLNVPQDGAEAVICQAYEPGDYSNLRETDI
T1 sequence (P43140 whole entry): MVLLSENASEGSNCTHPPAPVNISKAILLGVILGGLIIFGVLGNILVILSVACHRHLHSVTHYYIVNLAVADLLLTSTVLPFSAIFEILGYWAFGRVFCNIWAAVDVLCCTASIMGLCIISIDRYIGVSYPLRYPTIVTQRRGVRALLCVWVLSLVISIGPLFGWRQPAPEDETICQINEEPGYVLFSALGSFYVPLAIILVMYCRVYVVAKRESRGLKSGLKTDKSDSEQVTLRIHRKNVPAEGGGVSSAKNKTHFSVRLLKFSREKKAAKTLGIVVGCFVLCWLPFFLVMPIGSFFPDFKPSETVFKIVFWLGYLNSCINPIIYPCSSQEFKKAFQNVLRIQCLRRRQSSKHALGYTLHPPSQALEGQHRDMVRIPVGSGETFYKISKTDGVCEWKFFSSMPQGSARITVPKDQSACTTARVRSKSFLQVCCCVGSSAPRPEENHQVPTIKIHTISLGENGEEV
Outline: (§1)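 Radioligand binding at α1 adrenergic receptors using [3H]prazosin in a standard binding assay.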

Glutamate NMDA receptor = test: N-methyl-D-aspartate glutamate receptor antagonistic activity in cell culture(CC)model; format: functional
Outline: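 Functional NMDA antagonism in rat hippocampal cell cultures. Read-out is protection of the cultured neurons against toxicity from extracellularly applied glutamate (the glutamate-induced hippocampal neurodegeneration model).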

[2] = test system: Alpha-1 adrenergic receptor versus NMDA receptor; test: (§2) Therapeutic index is the ratio of IC50 value for Alpha-1 adrenergic receptor to that for NMDA.; details: read-out: TI
Outline: (§3)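 Selectivity index calculated as α1 adrenergic potency ([3H]prazosin binding) divided by activity in the rat hippocampal culture glutamate-neurotoxicity model.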

[3] = target: T1, Adrenergic receptor alpha-1; test: Compound was tested for the binding affinity against Alpha-1 adrenergic receptor; format: protein assay; outline: as §1
[4] = as §2; outline: as §3
[5] = target: Muscarinic acetylcholine receptor M3 (Rattus norvegicus, UniProt P08483); test: Compound was tested for the binding affinity against muscarinic acetylcholine receptorby using [3H]QNB as radioligand
[6] = target: 5-hydroxytryptamine receptor 2A (Bos taurus, UniProt Q75Z89); test: Compound was tested for the binding affinity against 5-hydroxytryptamine 2 receptor by using [3H]ketanserin as radioligand
D(2) dopamine receptor = D(2) dopamine receptor (Homo sapiens, UniProt P14416); test: Compound was tested for the binding affinity against dopamine receptor D2 by using [3H]spiperone as radioligand
D(1A) dopamine receptor = D(1A) dopamine receptor (Mus musculus, UniProt Q61616); test: Compound was tested for the binding affinity against dopamine receptor D1 by using [3H]-SCH- 23390 as radioligand
Histamine H1 receptor = Histamine H1 receptor (Homo sapiens, UniProt P35367); test: Compound was tested for the binding affinity against histamine H1 receptor by using [3H]mepyramine as radioligand
[7] = target: T2, 5-hydroxytryptamine receptor 1A (Mus musculus, UniProt Q64264); test: Compound was tested for the binding affinity against 5-hydroxytryptamine 1A receptor by using [3H]DPAT as radioligand
T2 sequence (Q64264 whole entry): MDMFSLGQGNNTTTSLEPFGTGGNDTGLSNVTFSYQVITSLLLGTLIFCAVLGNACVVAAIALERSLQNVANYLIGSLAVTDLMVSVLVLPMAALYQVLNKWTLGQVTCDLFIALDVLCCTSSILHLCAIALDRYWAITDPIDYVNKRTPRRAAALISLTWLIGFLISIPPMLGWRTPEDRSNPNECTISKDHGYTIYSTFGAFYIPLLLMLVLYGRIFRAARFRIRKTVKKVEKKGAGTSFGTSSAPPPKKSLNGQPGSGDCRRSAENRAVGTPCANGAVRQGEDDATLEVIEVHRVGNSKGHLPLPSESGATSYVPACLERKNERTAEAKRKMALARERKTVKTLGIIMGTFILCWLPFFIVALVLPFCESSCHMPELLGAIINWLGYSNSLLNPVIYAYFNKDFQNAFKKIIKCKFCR

Mu-type opioid receptor = Mu-type opioid receptor (Homo sapiens, UniProt P35372); test: Compound was tested for the binding affinity against opioid receptor mu by using [3H]naloxone as radioligand
Mu-type opioid receptor, sequence (P35372 whole entry): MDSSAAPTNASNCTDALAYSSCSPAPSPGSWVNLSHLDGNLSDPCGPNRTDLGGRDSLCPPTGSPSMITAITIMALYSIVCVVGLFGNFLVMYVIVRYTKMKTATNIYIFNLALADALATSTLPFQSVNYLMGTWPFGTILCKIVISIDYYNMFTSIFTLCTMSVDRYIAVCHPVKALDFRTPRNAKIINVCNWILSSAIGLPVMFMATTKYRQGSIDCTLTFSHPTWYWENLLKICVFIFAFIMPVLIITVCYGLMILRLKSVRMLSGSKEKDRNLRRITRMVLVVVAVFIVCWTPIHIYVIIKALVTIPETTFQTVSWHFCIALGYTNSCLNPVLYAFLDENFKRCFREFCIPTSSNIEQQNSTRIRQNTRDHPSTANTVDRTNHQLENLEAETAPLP

Muscarinic acetylcholine receptor M3, sequence (P08483 whole entry): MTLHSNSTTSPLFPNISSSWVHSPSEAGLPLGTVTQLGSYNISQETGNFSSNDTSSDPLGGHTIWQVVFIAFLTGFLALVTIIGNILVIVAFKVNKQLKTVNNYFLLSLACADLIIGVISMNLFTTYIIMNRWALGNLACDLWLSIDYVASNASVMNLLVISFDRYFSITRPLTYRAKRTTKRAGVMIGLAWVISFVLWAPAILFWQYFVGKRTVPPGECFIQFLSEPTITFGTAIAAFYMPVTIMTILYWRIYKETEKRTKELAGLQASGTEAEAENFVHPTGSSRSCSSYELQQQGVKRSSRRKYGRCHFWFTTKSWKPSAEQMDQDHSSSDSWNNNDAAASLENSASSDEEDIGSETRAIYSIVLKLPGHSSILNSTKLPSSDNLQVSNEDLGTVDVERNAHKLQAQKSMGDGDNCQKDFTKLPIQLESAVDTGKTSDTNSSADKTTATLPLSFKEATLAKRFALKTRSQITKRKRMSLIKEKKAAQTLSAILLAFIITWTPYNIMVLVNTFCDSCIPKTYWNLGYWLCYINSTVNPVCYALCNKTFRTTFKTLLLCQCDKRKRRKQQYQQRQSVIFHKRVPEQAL
5-hydroxytryptamine receptor 2A, sequence (Q75Z89 whole entry): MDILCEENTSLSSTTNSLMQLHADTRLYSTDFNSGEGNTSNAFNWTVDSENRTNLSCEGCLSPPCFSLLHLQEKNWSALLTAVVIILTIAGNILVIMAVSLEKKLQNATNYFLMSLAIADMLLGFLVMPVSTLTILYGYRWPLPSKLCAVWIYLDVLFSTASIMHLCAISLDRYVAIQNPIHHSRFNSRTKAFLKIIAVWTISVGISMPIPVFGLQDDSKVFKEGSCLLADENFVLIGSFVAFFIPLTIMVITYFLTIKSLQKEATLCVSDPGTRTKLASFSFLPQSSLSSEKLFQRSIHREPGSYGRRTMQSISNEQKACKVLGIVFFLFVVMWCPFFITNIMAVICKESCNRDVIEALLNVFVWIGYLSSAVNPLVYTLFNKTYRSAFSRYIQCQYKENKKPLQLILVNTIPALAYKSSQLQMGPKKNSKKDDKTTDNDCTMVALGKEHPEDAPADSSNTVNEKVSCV
D(2) dopamine receptor, sequence (P14416 whole entry): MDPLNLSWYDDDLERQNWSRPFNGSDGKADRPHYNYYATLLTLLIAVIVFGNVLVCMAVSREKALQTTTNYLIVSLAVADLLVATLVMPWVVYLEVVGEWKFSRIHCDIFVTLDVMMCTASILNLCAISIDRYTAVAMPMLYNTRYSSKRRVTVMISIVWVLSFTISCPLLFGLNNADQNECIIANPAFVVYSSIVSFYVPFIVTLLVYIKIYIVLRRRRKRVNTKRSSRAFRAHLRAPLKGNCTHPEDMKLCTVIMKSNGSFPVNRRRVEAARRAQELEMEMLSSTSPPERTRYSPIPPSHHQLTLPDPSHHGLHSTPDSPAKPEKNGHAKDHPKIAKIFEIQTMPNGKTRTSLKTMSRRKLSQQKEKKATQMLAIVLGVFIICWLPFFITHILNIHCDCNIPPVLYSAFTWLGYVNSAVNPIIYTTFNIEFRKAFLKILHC
Histamine H1 receptor, sequence (P35367 whole entry): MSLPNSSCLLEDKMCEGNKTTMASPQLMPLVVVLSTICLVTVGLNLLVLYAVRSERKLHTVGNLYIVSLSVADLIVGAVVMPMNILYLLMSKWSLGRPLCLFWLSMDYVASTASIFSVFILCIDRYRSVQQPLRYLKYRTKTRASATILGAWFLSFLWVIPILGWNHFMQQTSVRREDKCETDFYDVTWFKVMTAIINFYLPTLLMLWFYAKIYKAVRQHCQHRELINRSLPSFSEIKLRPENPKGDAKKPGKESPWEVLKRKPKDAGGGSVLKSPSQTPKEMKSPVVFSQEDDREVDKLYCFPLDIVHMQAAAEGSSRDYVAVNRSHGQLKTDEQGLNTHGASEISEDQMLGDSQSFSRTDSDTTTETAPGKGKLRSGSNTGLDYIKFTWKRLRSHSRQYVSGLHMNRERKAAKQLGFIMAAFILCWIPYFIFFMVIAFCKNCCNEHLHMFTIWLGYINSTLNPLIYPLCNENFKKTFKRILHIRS
D(1A) dopamine receptor, sequence (Q61616 whole entry): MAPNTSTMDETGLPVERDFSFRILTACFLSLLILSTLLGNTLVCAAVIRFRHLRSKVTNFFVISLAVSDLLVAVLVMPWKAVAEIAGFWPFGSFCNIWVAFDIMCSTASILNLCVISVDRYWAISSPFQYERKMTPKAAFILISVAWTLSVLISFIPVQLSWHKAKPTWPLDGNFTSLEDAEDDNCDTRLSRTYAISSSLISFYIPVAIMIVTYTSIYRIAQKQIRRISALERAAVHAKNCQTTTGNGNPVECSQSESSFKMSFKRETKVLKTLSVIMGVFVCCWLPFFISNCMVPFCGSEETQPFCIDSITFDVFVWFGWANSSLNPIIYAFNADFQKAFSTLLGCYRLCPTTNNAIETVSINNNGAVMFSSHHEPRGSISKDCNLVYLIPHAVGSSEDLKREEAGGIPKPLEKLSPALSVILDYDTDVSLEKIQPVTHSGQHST

IC50 [1] [µM] | IC50 (Glutamate NMDA receptor) [µM] | Compound | selectivity ratio [2] | further results
> 10 | > 10 | C[C@@H]([C@@H](O)c1ccc(O)cc1)N1CCN(C(=O)c2ccccc2)CC1 |  | 
0.573 |  | C[C@@H]([C@H](O)c1ccccc1)N1CCC(Cc2ccccc2)CC1 | 0.28 | 
> 10 | > 10 | CC(CO)N1CCC(Cc2ccccc2)CC1 (stereo not given) |  | 
0.22 |  | C[C@@H]([C@H](O)c1ccc(F)cc1)N1CCC(Cc2ccccc2)CC1 | 0.94 | 
2.133 | 5 | OC(CN1CCC(Cc2ccccc2)CC1)c1ccccc1 (stereo not given) | 0.43 | 
0.13 | 0.153 | CC(Cc1ccc(O)cc1)N1CCC(Cc2ccccc2)CC1 (stereo not given) | 0.85 | 
0.347 | 0.29 | c1ccc(CCN2CCC(Cc3ccccc3)CC2)cc1 | 1.19 | 
 | 10 | C[C@@H]([C@@H](O)c1ccc(O)cc1)N1CCN(Cc2ccccc2)CC1 |  | IC50 [3]: 4.633 µM
3.4 | 3.7 | C[C@@H]([C@@H](O)c1ccccc1)N1CCC(Cc2ccccc2)CC1 | 0.92 | 
2.566 | 0.1 | C[C@@H]([C@@H](O)c1ccc(F)cc1)N1CCC(Cc2ccccc2)CC1 | 25.6 | 
 |  | C[C@@H]([C@@H](O)c1ccc(O)cc1)N1CCC(Cc2ccccc2)CC1 (stereo in doubt; 2) [(S)-IFENPRODIL] |  | IC50 [3]: 0.843 µM
2.306 |  | C[C@@H]([C@@H](O)c1ccc(O)cc1)N1CCC(Cc2ccccc2)CC1 (stereo in doubt; 18) [(S)-IFENPRODIL] |  | TI [4]: 48
0.629 |  | C[C@@H]([C@@H](O)c1ccc(O)cc1)N1CCC(Cc2ccccc2)CC1 (stereo in doubt; 19) [(S)-IFENPRODIL] |  | 
0.135 |  | C[C@@H]([C@H](O)c1ccc(O)cc1)N1CCC(Cc2ccccc2)CC1 [(R,S)-IFENPRODIL] |  | 
 |  | CC(C(O)c1ccc(O)cc1)N1CCC(Cc2ccccc2)CC1 (stereo not given) [IFENPRODIL] |  | IC50 [5]: > 1 µM; IC50 [6]: 0.61 µM; IC50 (D(2) dopamine receptor): > 1 µM; IC50 [3]: 0.1 µM; IC50 (D(1A) dopamine receptor): > 1 µM; IC50 (Histamine H1 receptor): 1 µM; IC50 [7]: 0.238 µM; IC50 (Mu-type opioid receptor): > 1 µM

Compound | IC50 [1] [µM] | IC50 (Glutamate NMDA receptor) [µM] | selectivity ratio [2] | further results
CCCC1CCN([C@@H](C)[C@@H](O)c2ccc(O)cc2)CC1 | 2.867 | 6.3 | 0.61 | 
C[C@@H]([C@H](O)c1ccc(O)cc1)N1CCCCC1 | > 10 | > 10 |  | 
C[C@@H]([C@@H](O)c1ccc(O)cc1)N1CCCCC1 | > 10 | > 10 |  | 
